Source: PubChem (several laboratories)
CSC inhib – blocks cancer stem cells; cancer stem cell-like cells viability, luminescence; inhibition, % at 7.5 µM; 1.1% of 300,000 active; in the data active = inhibition above about 75%; inconclusive = no clear call, values can overlap the other calls; tested in HMLE shEcad cells
Mdm2 MdmX PPI – human Mdm2/MdmX binding inhibition; O15151+Q00987; SaOS-2 split-luciferase Mdm2/MdmX complementation, luminescence; inhibition, % at 8 µM; 3% of 330,000 active; AID 485346;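 active = inhibition of at least 50% at 8 µM in the primary screen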
Target sequence (O15151 whole entry, looked up): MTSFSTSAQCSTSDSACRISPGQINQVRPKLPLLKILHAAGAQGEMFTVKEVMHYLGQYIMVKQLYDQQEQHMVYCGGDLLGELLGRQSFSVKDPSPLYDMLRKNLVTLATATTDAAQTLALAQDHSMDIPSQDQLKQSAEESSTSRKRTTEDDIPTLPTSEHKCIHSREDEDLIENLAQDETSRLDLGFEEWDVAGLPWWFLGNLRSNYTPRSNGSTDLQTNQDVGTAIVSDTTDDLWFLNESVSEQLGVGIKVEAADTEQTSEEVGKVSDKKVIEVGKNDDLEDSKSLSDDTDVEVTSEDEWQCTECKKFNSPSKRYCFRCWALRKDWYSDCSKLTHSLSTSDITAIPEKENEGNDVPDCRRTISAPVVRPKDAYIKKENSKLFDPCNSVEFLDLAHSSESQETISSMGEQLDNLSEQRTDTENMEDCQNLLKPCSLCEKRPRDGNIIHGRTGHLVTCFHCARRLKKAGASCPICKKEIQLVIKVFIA
Target sequence (Q00987 whole entry, looked up): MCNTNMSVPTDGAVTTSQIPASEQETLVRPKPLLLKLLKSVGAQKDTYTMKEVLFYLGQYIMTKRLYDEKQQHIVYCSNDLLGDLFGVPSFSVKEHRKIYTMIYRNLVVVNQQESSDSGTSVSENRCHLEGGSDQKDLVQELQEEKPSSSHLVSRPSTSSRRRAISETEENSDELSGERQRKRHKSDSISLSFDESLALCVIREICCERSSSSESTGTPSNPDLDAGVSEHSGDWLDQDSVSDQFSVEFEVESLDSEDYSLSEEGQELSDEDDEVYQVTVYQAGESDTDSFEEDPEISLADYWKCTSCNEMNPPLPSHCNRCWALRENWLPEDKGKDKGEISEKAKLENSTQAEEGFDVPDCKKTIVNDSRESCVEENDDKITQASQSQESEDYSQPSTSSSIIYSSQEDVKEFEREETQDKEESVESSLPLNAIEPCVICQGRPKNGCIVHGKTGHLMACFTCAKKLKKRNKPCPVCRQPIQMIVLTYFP
Calb FLC – affects C. albicans growth with fluconazole. C. albicans CaCi-2 (fluconazole-resistant clinical isolate) + fluconazole, Alamar Blue growth, 48 h. growth inhibition, % (test concentration not listed). 0.57% of 300,000 active;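 active = growth inhibition above about 58% in most replicates, limit read from the data, passing the limit was not always enough; inconclusive = exactly half the replicates above a set limit; inactive = most replicates below a set limit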;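 also: all wells also contain fluconazole at 8 µg/ml as a sub-toxic cotreatment; 0% = median of DMSO wells and 100% = median of geldanamycin control wells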
T cruzi repl – T. cruzi replication inhibition | T. cruzi beta-gal in NIH3T3, luminescence, 90 h | inhibition, % (test concentration not listed) | 1.4% of 300,000 active | AID 1885;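 active = mean inhibition across valid replicates above about 55%, limit read from the data; inconclusive = mean below that limit but half or more replicates reach it; inactive = mean below it, under half of replicates reach it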;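 also: signal also drops with host cell toxicity which is not excluded here; 0% = plate median of DMSO wells and 100% = zero luminescence signal; higher percent means less beta-gal luminescence so fewer parasites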
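Assay system: NIH/3T3 fibroblasts plus reporter T. cruzi. Amount: NIH/3T3 cells, 5,000 per well. Buffer or medium: DMEM, 2% fetal bovine serum. Doses: compound pinned at 50 nL/well, DMSO. Schedule: ≥90 h infection period, 3 h prior cell attachment. Signal: luminescent β-galactosidase signal after 60 min lysis. Read-out: parasite load inhibition, %.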
SKKanGAS inh – blocks kanamycin growth of S. pyogenes SKKanGAS strain; BacTiter-Glo, 6 h; AID 1662; 1.3% of 300,000 active; inhibition, % at 7.5 µM;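 active = mean replicate score, as percent of positive control median, at least 50; inconclusive = mean below 50 but one replicate at or above 50; inactive = mean and every replicate below 50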;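 also: strain carries kanamycin resistance gene driven by streptokinase promoter and grows in 40 µg/ml kanamycin; loss of luminescence reflects streptokinase promoter inhibition or plain growth inhibition; 0% = median of DMSO wells and 100% = positive control at its reference dose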
Beta cell apopt – blocks beta cell apoptosis | AID 435005 | INS-1E cytokine-induced death, ATP luminescence, 48 h; percent of positive-control rescue, neutral wells zero | protection from apoptosis, % (test concentration not listed) | 0.8% of 300,000 active;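 active = Every replicate reaches about 75%, or at least half do and their mean reaches it too, limit read from the data; inconclusive = At least half of replicates reach the limit but their mean does not; inactive = Under half of replicates reach the limit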;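 also: 0% = cytokine-treated negative control wells and 100% = positive control rescue; higher means more ATP so stronger rescue from cytokine killing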
Mdm2 MdmX conf – confirmation of human Mdm2/MdmX interaction inhibitors; shares compounds with Mdm2 MdmX PPI; Mdm2-MdmX binding, luminescent assay; inhibition, % at 8 µM; 55% of 10,000 active; in the data active = inhibition above about 40%
Full FLuc ctr – counter-screen for Mdm2/MdmX inhibitors: full-length luciferase | shares compounds with Mdm2 MdmX PPI | SaOS-2 full-length luciferase counterscreen, luminescence | inhibition, % at 8 µM | 77% of 6,200 active;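 active = mean inhibition at 8 µM reaching about 37%, which flags the compound as non-specific, limit read from the data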;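 also: p53-null SaOS-2 cells with luciferase driven by a doxycycline-inducible promoter; compound on cells about two nights before reading with doxycycline added after day one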
Active calls of the source: *; ? = inconclusive; nt = no result shown; + = active, no number. An excerpt weighted towards active compounds, which were near 5.7% of everything screened.

SMILES | CSC inhib | Mdm2 MdmX PPI | Calb FLC | T cruzi repl | SKKanGAS inh | Beta cell apopt | Mdm2 MdmX conf | Full FLuc ctr
COc1ccc(NC(=O)C2CCC(=O)N2S(=O)(=O)c2ccc(C)cc2)cc1Cl (stereo not given) | -6 | -23 | 8 | -13 | 4 | 8 | nt | nt
Oc1ccccc1C1=NN(c2ccccc2)C(c2ccc(F)cc2)C1 (stereo not given) | 24 | 19 | 5 | 30 | 11 | -3 | nt | nt
Cc1nn(C)c(C)c1S(=O)(=O)N(CC(=O)NCCCN1CC(C)CC(C)C1)c1ccc(C(C)C)cc1 (stereo not given) | 9 | 9 | 0 | 31 | 0 | 0 | nt | nt
O=C(COC(=O)/C=C/c1cccc(C(F)(F)F)c1)NC1CCCCCC1 | 12 | -10 | nt | nt | nt | 3 | nt | nt
Cc1cccc(OCc2nnc(SC(C)C(=O)Nc3ccc(N4CCOCC4)cc3)o2)c1 (stereo not given) | nt | 11 | nt | nt | nt | -7 | nt | nt
C[C@H]1C=CC(=O)O[C@H]1c1ccccc1 | -11 | 50* | -7 | 52 | 1 | -66 | 8 | nt
CCCN(CCC)C(=O)c1cc(S(=O)(=O)N2CCCCC2)c[nH]1 | -10 | 12 | 2 | 4 | -3 | -3 | nt | nt
Cc1ccc(C(=O)Nc2ccc(NC(=O)c3cccs3)cc2)cc1[N+](=O)[O-] | -15 | 87* | -6 | -8 | -2 | 5 | 24 | 107*
COc1ccc2[nH]c3c(N4CCN(Cc5ccc6c(c5)OCO6)CC4)ncnc3c2c1 | 4 | 57* | 2 | 26 | 14 | 40 | 19 | nt
COc1ccc(CCNC(=O)CSc2nn(-c3ccccc3)c(=S)s2)cc1OC | 12 | -25 | -9 | 1 | -8 | 0 | nt | nt
CC1C(=O)C(C)C(c2ccc(Cl)cc2)NC1c1ccc(Cl)cc1 (stereo not given) | 55 | -17 | -4 | 51 | 35 | nt | nt | nt
O=c1c2ccccc2oc2cc(C#CC3(O)CCCCC3)ccc12 | 19 | 87* | 10 | 17 | 18 | -2 | 76* | 98*
CN(C)CCOc1ncnc2c1oc1ccccc12 | -1 | 11 | -8 | 5 | 6 | 11 | nt | nt
CCOc1ccc2c(c1)C(=NNC(=O)c1ccncc1)c1cc(OCC)ccc1-2 | 52 | 66* | 3 | 60* | 65* | 65 | 52* | 55*
COc1ccc(-c2cc(-c3ccc(O)cc3)nc(N)c2C#N)cc1OC | 12 | 59* | 15 | -8 | 11 | -3 | 42* | 100*
Cn1c(N)c(C(=O)COC(=O)c2cc(C(F)(F)F)nc3ccccc23)c(=O)n(Cc2ccccc2)c1=O | 1 | 50* | nt | nt | nt | 0 | 35 | nt
COc1ccc([C@@H]2C=C(C(=O)O)O[C@H](OCCCCO)C2)cc1 | -3 | 12 | 1 | -25 | 3 | -21 | nt | nt
C#CCOCCOCCOCCNc1nc(N2CCN(C(=O)CCCCCCCCCCNC(=O)[C@H]([C@@H](C)CC)n3cc(CCCCCN)nn3)CC2)nc(N2CCN(C(=O)CCCCCCCCCCNC(=O)[C@@H]([C@H](C)CC)n3cc(CCCCCN)nn3)CC2)n1 | 167* | 100* | nt | nt | nt | 115* | 63* | 1
O=C(CNC(=O)c1ccc(Br)o1)NNC(=O)c1ccccc1F | -9 | 16 | -2 | -3 | 1 | -12 | nt | nt
CCN(Cc1cccs1)C(=O)CN1CCN(S(=O)(=O)c2ccc3c(c2)OCCCO3)CC1 | nt | 17 | nt | nt | nt | nt | nt | nt
CCOc1ccc(-c2nc(N)ncc2-c2ccccc2)c(O)c1 | -4 | 50* | ? | 8 | -12 | -1 | 25 | nt
Cc1nn(-c2nc3ccccc3s2)c(C)c1Oc1ccccc1O | ? | 77* | 1 | -7 | 41 | -5 | 66* | 87*
Cc1ccc(N(C(=O)c2csnn2)C(C(=O)NC2CCCC2)c2ccccn2)cc1 (stereo not given) | 7 | -2 | -2 | -9 | 6 | -1 | nt | nt
Cc1ncc(CO)c2cc(C(N)=O)c(=Nc3ccccc3)oc12 | -1 | -9 | 12 | -4 | 1 | 6 | nt | nt
CN1C(=O)C(O)(C2COC(C)(C)CC2=O)c2cc(Br)ccc21 (stereo not given) | 34 | 53* | -1 | -2 | -2 | -5 | 29 | nt
SMILES | CSC inhib | Mdm2 MdmX PPI | Calb FLC | T cruzi repl | SKKanGAS inh | Beta cell apopt | Mdm2 MdmX conf | Full FLuc ctr
O=C1c2ccccc2C(=O)C2OC12 (stereo not given) | 49 | 72* | 3 | 2 | 21 | -49 | 31 | 44*
N=c1c(C(=O)NC2CCCCC2)cc2c(=O)n3ccccc3nc2n1Cc1ccccc1 | 1 | 25 | -23 | 20 | 1 | 11 | nt | nt
CCNC(=S)N(CCc1c(C)[nH]c2ccc(F)cc12)Cc1cccnc1 | -2 | 10 | nt | 39 | 10 | 1 | nt | nt
Cc1cccc(C)c1NC(=O)C(C)Sc1nnc(C)n1CC1CCCO1 (stereo not given) | nt | -10 | 3 | -6 | 3 | nt | nt | nt
O=C(CSc1nc2ccccc2[nH]1)Nc1ccc(N2CCOCC2)cc1 | -10 | 24 | -1 | -6 | -6 | -2 | nt | nt
O=C(NNc1ccc(F)cc1)c1c(F)cccc1Cl | 4 | -1 | -3 | 11 | 3 | -3 | nt | nt
COc1ccc(C(=O)NC2CC2)cc1OC1CCN(Cc2ccc(F)c(F)c2)CC1 | -4 | 21 | -1 | -5 | -7 | 2 | nt | nt
CCOc1cc(/C=N/NC(=O)Cn2nc([N+](=O)[O-])cc2C)cc(Br)c1OCc1ccccc1C | -9 | 52* | 14 | 57* | 26 | 7 | 47* | 87*
Cc1ccccc1C(=O)Nc1ccc(-c2nc3ccc(C(=O)c4ccccc4)cc3[nH]2)cc1 | 84* | 67* | 1 | 50 | 31 | 14 | 33 | 46*
OC(COC(c1ccccc1)c1ccccc1)CN1CCc2ccccc2C1 (stereo not given) | 13 | 20 | -9 | 2 | -4 | 2 | nt | nt
Cc1ccc(N(CC(=O)Nc2cc(Cl)ccc2Oc2ccccc2)S(C)(=O)=O)cc1C | 11 | 52* | -4 | 45 | 22 | -2 | 2 | nt
CCOC(=O)c1ccc(NC(=O)c2c(N)n(C)c(=O)n(C)c2=O)cc1 | -24 | 85* | -2 | -6 | 11 | 3 | 9 | nt
CCOc1cc(CNc2ccc(Br)cc2)cc(Br)c1OCC(=O)NC(C)(C)C | ? | 56* | 19 | 66* | 19 | 19 | 24 | nt
Nc1ccc(C(=O)n2c3ccccc3c3ccccc32)cc1 | 17 | 60* | -6 | -28 | 16 | 10 | 57* | 63*
CCC1CCCCN1C(=O)COC(=O)c1ccc(Br)o1 (stereo not given) | -17 | -13 | nt | nt | nt | -5 | nt | nt
O=C(NCC1CCCO1)C(=Cc1cccc([N+](=O)[O-])c1)C(=O)NCC1CCCO1 (stereo not given) | 7 | 65* | -17 | -48 | 5 | -23 | 35 | 45*
CCOc1ccc(N(CC(=O)NC2CCCCC2)C(=O)CSc2nnc(COc3ccccc3)o2)cc1 | -9 | 55* | 4 | 19 | 21 | 5 | 32 | nt
COc1ccc([C@H]2CC(=O)C=C(c3ccc(F)cc3OCc3ccccc3)C2)cc1OC | 20 | 33 | nt | nt | nt | 14 | nt | nt
